The subject of data set [1] is PM1. Briefly: Induction of conformational change in human immunodeficiency virus 1 JR-FL R5 subtype B gp120 infected in human PM1 cells assessed as increase in binding affinity to monoclonal antibody 4C11 at 100 uM after 15 mins by FACS analysis. The class given is cell-based. Put shortly: (§1)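 PM1 cells chronically infected with JR-FL (R5, subtype B) were pre-incubated with CD4 mimic for 15 min, with sCD4 at 0.5 µg/mL as reference. They were then incubated with CD4i mAb 4C11 at 4 °C for 15 min, washed with PBS and stained with FITC anti-human IgG. Flow cytometry read the 4C11 mean fluorescence intensity on gated PM1 cells, with anti-CD19 as control antibody. There were at least two independent experiments.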
A general note: A flow cytometer gives signals particle by particle.

Data set [2] can be described thus: Cytotoxicity against CCR5-expressing human PM1 cells assessed as reduction of cell viability after 7 days by WST8 assay. The class given is cell-based. An outline of the steps: (§2)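 PM1/CCR5 cells were infected with the HIV-1 R5 primary isolate YTA, or mock-infected for cytotoxicity, and incubated with compound at 37 °C for 7 days. Viability was read by WST-8 (Cell Counting Kit-8). IC50 is the concentration giving 50% protection from virus-induced cytopathogenicity. CC50 is the concentration giving 50% loss of viability in mock-infected cells. Assays were run in duplicate or triplicate.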
On the technique in general: Tetrazolium dyes change colour on reduction, which living cells bring about.

Data set [3] has as its system Human immunodeficiency virus 1. The data set can be described thus: Antiviral activity against Human immunodeficiency virus 1 R5 primary isolate YTA48P infected in CCR5-expressing human PM1 cells assessed as inhibition of virus-induced cytopathogenicity after 7 days by WST8 assay. The class given is functional, organism-based. As to conditions: PM1, 168 h. Put shortly:
as §2

Data set [4] relates to PM1. The data set can be described thus: Induction of conformational change in human immunodeficiency virus 1 JR-FL R5 subtype B gp120 infected in human PM1 cells assessed as increase in binding affinity to monoclonal antibody 4C11 at 25 to 100 uM after 15 mins by FACS analysis. The class given is cell-based. Put shortly: as §1

Structures are written as SMILES. Active and inactive are the calls of the source. The rule behind the calls is not given here.

This passage reports Activity, CC50 and IC50 results from ChEMBL document CHEMBL2412961, “CD4 mimics as HIV entry inhibitors: lead optimization studies of the aromatic substituents” (Bioorg Med Chem, 2013).

`Cc1ccc(NC(=O)C(=O)NC2CC(C)(C)NC(C)(C)C2)cc1Br`: in the data set on PM1 [1], the result was Active. Also, the CC50 – broadly, the concentration giving 50% cytotoxicity – at 168 h in data set [2] is 32 µM. Further, the concentration for half-maximal inhibition (IC50) (usually the concentration that gives 50% inhibition) in data set [3] was > 10 µM.
With `CC1(C)CC(NC(=O)C(=O)Nc2ccc(Cl)c(Cl)c2)CC(C)(C)N1`, the outcome in the data set with PM1 [1] was Active. Further, in data set [2], the CC50 at 168 h came to 36 µM. Besides, the 50% inhibitory concentration (IC50) in data set [3] was determined as 4.1 µM.
As for `Cc1cc(NC(=O)C(=O)NC2CC3(CCCCC3)NC3(CCCCC3)C2)ccc1Cl` (stereo not given), in the data set on PM1 [1], the result was Active. Moreover, the CC50 at 168 h in data set [2] was 15 µM. Besides, the IC50 in data set [3] was found to be 2.6 µM.
For `Cc1ccc(NC(=O)C(=O)NC2CC(C)(C)NC(C)(C)C2)cc1Cl` the same measures were “Active”, 62 µM and 3.2 µM.
For `CC1(C)CC(NC(=O)C(=O)Nc2ccc(Cl)c(F)c2)CC(C)(C)N1`, in that order: “Active”, 94 µM and 0.32 µM.
`Cc1ccc(NC(=O)C(=O)NC2CC3(CCCCC3)NC3(CCCCC3)C2)cc1Br` (stereo not given): the result with PM1 [1] was Active. Besides, in data set [2], the CC50 at 168 h turned out to be 11 µM. Moreover, in data set [3], the IC50 was 3.2 µM.
In the case of `Cc1ccc(NC(=O)C(=O)NC2CC(C)(C)NC(C)(C)C2)cc1`, the half-maximal inhibitory concentration (IC50) in data set [3] was determined as 9 µM.
As for `Cc1cc(NC(=O)C(=O)NC2CC(C)(C)NC(C)(C)C2)ccc1Cl`, in the data set with PM1 [1], the outcome was Active. The CC50 at 168 h in data set [2] turned out to be 38 µM. Besides, the IC50 in data set [3] came out at 3.3 µM.
Consider `CC1(C)CC(NC(=O)C(=O)Nc2ccc(Cl)cc2)CC(C)(C)N1`, for which the IC50 in data set [3] amounted to 0.61 µM.
For the compound `Cc1ccc(NC(=O)C(=O)NC2CC3(CCCCC3)NC3(CCCCC3)C2)cc1Cl` (stereo not given), the result in the data set on PM1 [1] was Active. In data set [2], the CC50 at 168 h amounted to 11 µM. Further, the IC50 in data set [3] was determined as 6.2 µM.
Consider `O=C(Nc1ccc(Cl)cc1)C(=O)NC1CC2(CCCCC2)NC2(CCCCC2)C1` (stereo not given), for which the IC50 in data set [3] was 0.43 µM.
For `O=C(Nc1ccc(Cl)c(Cl)c1)C(=O)NC1CC2(CCCCC2)NC2(CCCCC2)C1` (stereo not given), in the data set on PM1 [1], the result was Active. In addition, the half-maximal cytotoxic concentration (CC50) at 168 h in data set [2] was found to be 11 µM. For the same compound, the IC50 in data set [3] is 0.62 µM.
For `Cc1ccc(NC(=O)C(=O)NC2CC3(CCCCC3)NC3(CCCCC3)C2)cc1F` (stereo not given), in that order: “Active”, 91 µM and 0.54 µM.
For `Cc1ccc(NC(=O)C(=O)NC2CC(C)(C)NC(C)(C)C2)cc1F`, in that order: “Active”, 110 µM and 2.8 µM.
Turning to `O=C(Nc1ccc(Cl)c(F)c1)C(=O)NC1CC2(CCCCC2)NC2(CCCCC2)C1` (stereo not given), the outcome with PM1 [1] and in the data set with PM1 [4] was Active. The CC50 at 168 h in data set [2] was found to be 11 µM. The IC50 in data set [3] was found to be 0.23 µM.
